Source: ChEMBL document CHEMBL1148636, “Novel analogues of degarelix incorporating hydroxy-, methoxy-, and pegylated-urea moieties at positions 3, 5, 6 and the N-terminus. Part III” (J Med Chem, 2006)
Numbered stars: 1 amine (or outer) side, 2 acyl side, 3 side chain; on linkers, the order of the positions; unused ones are H or OH. Square brackets hold non-standard residues; d marks the D form. Peptide text beside a SMILES is read from it. * marks the point of attachment. dPhe(4-NHCONH2) = NC(=O)Nc1ccc(C[C@@H](N)C(=O)O)cc1; Dihydroorotyl(S) = O=C1C[C@@H](C(=O)*)NC(=O)N1; dPhe(4-NH2) = Nc1ccc(C[C@@H](N)C(=O)O)cc1; dPhe(4-Cl) = N[C@H](Cc1ccc(Cl)cc1)C(=O)O; Phe(4-NH2) = Nc1ccc(C[C@H](N)C(=O)O)cc1; d2Nal = N[C@H](Cc1ccc2ccccc2c1)C(=O)O; Lys(iPr) = CC(C)NCCCC[C@H](N)C(=O)O; NHCH2CH2OCH2CH2OEt = CCOCCOCCN*; d3Pal = N[C@H](Cc1cccnc1)C(=O)O; Methoxycarbamoyl = CONC(=O)*; CO = O=C([*:1])[*:2]

How the values were obtained:
Rattus norvegicus [1] = experiment: Inhibition of GnRH-induced LH secretion in Sprague-Dawley rat at 50 ug, sc for 3 hrs; format: functional
Method in brief: (§1)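 Male rats castrated ten days earlier (≥5 per group) injected sc with 50 μg peptide in 50 μL 5% mannitol (0.6% DMSO in the stock); vehicle controls run alongside. Tail-tip blood taken pre-dose and at 3, 72, 96, 120, 144, 168 and sometimes 192 h; plasma LH by RIA, all samples of one experiment in the same assay; >80% inhibition scored.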

[2] = target: T1, Gonadotropin-releasing hormone receptor (Homo sapiens, UniProt P30968); experiment: Antagonist activity at human GnRH receptor expressed in HEK293 cells as inhibition of GnRH-induced LH secretion by reporter gene assay; format: functional, cell-based
T1 sequence (P30968 whole entry): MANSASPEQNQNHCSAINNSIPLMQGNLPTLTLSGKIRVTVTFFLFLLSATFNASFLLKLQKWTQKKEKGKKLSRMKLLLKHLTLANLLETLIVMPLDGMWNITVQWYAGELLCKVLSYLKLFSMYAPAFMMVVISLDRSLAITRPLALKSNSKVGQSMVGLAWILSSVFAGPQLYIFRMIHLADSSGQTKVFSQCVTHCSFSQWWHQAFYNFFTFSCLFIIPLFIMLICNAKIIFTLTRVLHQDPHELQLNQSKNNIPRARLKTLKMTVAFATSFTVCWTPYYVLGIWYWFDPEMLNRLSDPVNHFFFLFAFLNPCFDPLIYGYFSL
Method in brief: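 HEK293 cells stably expressing cloned human GnRH receptor plus luciferase reporter under LH alpha subunit promoter; plated 5 × 10^4 cells/well, overnight 37 °C. Compounds in 1% DMSO, 11 half-log concentrations in duplicate, 10 min preincubation, then GnRH 1 nM final, ≥5 h at 37 °C; luminescence read. Percent of control fitted to IC50; geometric mean of ≥2 independent experiments.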

Rattus norvegicus [3] = experiment: Inhibition of GnRH-induced LH secretion in Sprague-Dawley rat at 50 ug, sc for 72 hrs; format: functional; method in brief: as §1
Rattus norvegicus [4] = experiment: Inhibition of GnRH-induced LH secretion in Sprague-Dawley rat at 50 ug, sc for 96 hrs; format: functional; method in brief: as §1

| IC50 [2] [nM] | Structure (SMILES) | Inhibition (Rattus norvegicus [1]) [%] | Inhibition (Rattus norvegicus [3]) [%] | Inhibition (Rattus norvegicus [4]) [%] |
| --- | --- | --- | --- | --- |
| 1.61 | CCOCCOCCNC(=O)N[C@H](Cc1ccc2ccccc2c1)C(=O)N[C@H](Cc1ccc(Cl)cc1)C(=O)N[C@H](Cc1cccnc1)C(=O)N[C@@H](CO)C(=O)N[C@@H](Cc1ccc(NC(=O)[C@@H]2CC(=O)NC(=O)N2)cc1)C(=O)N[C@H](Cc1ccc(NC(=O)NOC)cc1)C(=O)N[C@@H](CC(C)C)C(=O)N[C@@H](CCCCNC(C)C)C(=O)N1CCC[C@H]1C(=O)N[C@H](C)C(N)=O ({NHCH2CH2OCH2CH2OEt-CO}-[d2Nal][dPhe(4-Cl)][d3Pal]S[Phe(4-NH2)](Dihydroorotyl(S))[dPhe(4-NH2)](Methoxycarbamoyl)L[Lys(iPr)]P[dA]-NH2) | >80 |  |  |
| 0.6 | CONC(=O)Nc1ccc(C[C@H](NC(=O)[C@H](CO)NC(=O)[C@@H](Cc2cccnc2)NC(=O)[C@@H](Cc2ccc(Cl)cc2)NC(=O)[C@@H](Cc2ccc3ccccc3c2)NC(C)=O)C(=O)N[C@H](Cc2ccc(NC(N)=O)cc2)C(=O)N[C@@H](CC(C)C)C(=O)N[C@@H](CCCCNC(C)C)C(=O)N2CCC[C@H]2C(=O)N[C@H](C)C(N)=O)cc1 (Ac-[d2Nal][dPhe(4-Cl)][d3Pal]S[Phe(4-NH2)](Methoxycarbamoyl)[dPhe(4-NHCONH2)]L[Lys(iPr)]P[dA]-NH2) |  | >80 |  |
| 0.51 | CONC(=O)Nc1ccc(C[C@@H](NC(=O)[C@H](Cc2ccc(NC(=O)[C@@H]3CC(=O)NC(=O)N3)cc2)NC(=O)[C@H](CO)NC(=O)[C@@H](Cc2cccnc2)NC(=O)[C@@H](Cc2ccc(Cl)cc2)NC(=O)[C@@H](Cc2ccc3ccccc3c2)NC(C)=O)C(=O)N[C@@H](CC(C)C)C(=O)N[C@@H](CCCCNC(C)C)C(=O)N2CCC[C@H]2C(=O)N[C@H](C)C(N)=O)cc1 (Ac-[d2Nal][dPhe(4-Cl)][d3Pal]S[Phe(4-NH2)](Dihydroorotyl(S))[dPhe(4-NH2)](Methoxycarbamoyl)L[Lys(iPr)]P[dA]-NH2) |  |  | >80 |
